Data set [1] deals with Rattus norvegicus. The data set can be described thus: Antiarthritic activity in Lewis rat model of collagen-induced arthritis assessed as reduction in ankle swelling at 0.1 mg/kg, po administered via gavage once daily starting from day 6 to day 16 and measured from day 11 to day 17 by caliper method.
The subject of data set [2] is Rattus norvegicus. The data set can be described thus: Antiarthritic activity in Lewis rat model of collagen-induced arthritis assessed as reduction in ankle histopathological scores at 0.1 mg/kg, po administered via gavage once daily starting from day 6 to day 16 relative to control. Also noted: scale not given: the % may be the effect or the level left.
In data set [3] the target is T1, Tyrosine-protein kinase BTK (Homo sapiens, UniProt Q06187). The data set can be described thus: Covalent inhibition of N-terminal GST-fused human BTK (2-659(end) amino acids) expressed in baculovirus expression system using FITC-AHA-EEPLYWSFPAKKK-NH2 as substrate incubated for 90 mins by microfluidic off-Chip Mobility Shift Assay.
Data set [4] can be described thus: Apparent permeability across apical to basolateral side in human Caco2 cells at 1 uM incubated for 2 hrs by LC-MS/MS analysis. The data set is classed as ADME, cell-based. The note with it: Caco-2. On the technique in general: Caco-2 cells form a polarised layer with tight junctions and transporters.
Data set [5] is described as follows: Kinetic solubility of the compound. The data set is classed as physicochemical. The note with it: read-out: Kinetic_solubility.
Data set [6] in a line: Intrinsic clearance in human liver microsomes at 1 uM in presence of NADPH measured up to 30 mins by LC-MS/MS analysis. The data set is classed as ADME, Microsome. The note with it: read-out: CLH. (Liver microsomes are vesicles of endoplasmic reticulum, rich in cytochrome P450 enzymes.)
Another data set has as its target hERG (KCNH2) (Homo sapiens, UniProt Q12809). The data set can be described thus: Inhibition of human ERG expressed in HEK293 cells at 10 uM at -80 mV holding potential by […] relative to control. The class given is cell-based. Conditions: HEK293 cells expressing human ERG.
The target of data set [7] is Epidermal growth factor receptor (Homo sapiens, UniProt P00533). The data set can be described thus: Inhibition of N-terminal GST-tagged human EGFR (696 to end aminoacids) expressed in baculovirus infected Sf21 cells.
The species entered for another data set is Homo sapiens. The data set can be described thus: Selectivity ratio, ratio of IC50 for EGFR (unknown origin) to IC50 for full length human BTK ([…]).
In data set [8] the target is Voltage-gated inwardly rectifying potassium channel KCNH2 (Homo sapiens, UniProt Q12809). Description: Inhibition of human ERG expressed in HEK293 cells at -80 mV holding potential by […]. The data set is classed as cell-based.
In data set [9] the target is T1, Tyrosine-protein kinase BTK. Description: Inhibition of BTK in human PBMC cells assessed as reduction in anti-IgM-stimulated CD69 expression on B cells preincubated for 60 mins followed by goat F(ab')2 anti-human IgM stimulation and measured after overnight incubation by flow cytometry. The class given is cell-based. Background: Flow cytometry measures light scatter and fluorescence of single cells or particles in a stream.

Data set [10] can be described thus: Stability of the compound in plasma (unknown origin) assessed as compound remaining at 4 hrs. The data set is classed as ADME, cell-free. The note with it: read-out: Stability.
Data set [11] can be described thus: Efflux ratio in human Caco2 cells. The class given is ADME, cell-based. Conditions: Caco-2.
Data set [12] deals with Tyrosine-protein kinase BTK (Homo sapiens, UniProt Q06187, C481S). The data set can be described thus: Inhibition of BTK Cys481S mutant (unknown origin).
In data set [13] the test system is Mus musculus. Description: Inhibition of B cell activation in C57BL/6 mouse at 1 mg/kg, po after 1 hr relative to control. Conditions: Mus musculus, C57BL/6, po, 1 h. The class given is functional. The method in brief:
(§1)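 Normal C57BL/6 mice received a single oral dose of 1 mg/kg and were tested in an in vivo B cell stimulation assay. Inhibition of B cell activation was read at 1 h and 24 h after dosing.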

The subject of data set [14] is Mus musculus. The data set can be described thus: Inhibition of B cell activation in C57BL/6 mouse at 1 mg/kg, po after 24 hr relative to control. The data set is classed as functional. Conditions: Mus musculus, C57BL/6, po, 24 h. Put shortly: as §1
For data set [15], the system named is Mus musculus. Description: Inhibition of B cell activation in C57BL/6 mouse at 1 mg/kg, po after 0.25 hr relative to control. The class given is functional. The note with it: Mus musculus, C57BL/6, po, 0.25 h.
A short description of data set [16]: Cmax in C57BL/6 mouse at 1 mg/kg, po. The class given is ADME, organism-based. More on the design: dose 1 mg/kg, route oral. Conditions: in vivo.

Structures are written as SMILES. Values after ≈ are worked out from the molar mass of the structure shown. Active and inactive are the calls of the source. No cut-off for these calls is given here.

Voltage-gated inwardly rectifying potassium channel KCNH2, sequence (Q12809 whole entry): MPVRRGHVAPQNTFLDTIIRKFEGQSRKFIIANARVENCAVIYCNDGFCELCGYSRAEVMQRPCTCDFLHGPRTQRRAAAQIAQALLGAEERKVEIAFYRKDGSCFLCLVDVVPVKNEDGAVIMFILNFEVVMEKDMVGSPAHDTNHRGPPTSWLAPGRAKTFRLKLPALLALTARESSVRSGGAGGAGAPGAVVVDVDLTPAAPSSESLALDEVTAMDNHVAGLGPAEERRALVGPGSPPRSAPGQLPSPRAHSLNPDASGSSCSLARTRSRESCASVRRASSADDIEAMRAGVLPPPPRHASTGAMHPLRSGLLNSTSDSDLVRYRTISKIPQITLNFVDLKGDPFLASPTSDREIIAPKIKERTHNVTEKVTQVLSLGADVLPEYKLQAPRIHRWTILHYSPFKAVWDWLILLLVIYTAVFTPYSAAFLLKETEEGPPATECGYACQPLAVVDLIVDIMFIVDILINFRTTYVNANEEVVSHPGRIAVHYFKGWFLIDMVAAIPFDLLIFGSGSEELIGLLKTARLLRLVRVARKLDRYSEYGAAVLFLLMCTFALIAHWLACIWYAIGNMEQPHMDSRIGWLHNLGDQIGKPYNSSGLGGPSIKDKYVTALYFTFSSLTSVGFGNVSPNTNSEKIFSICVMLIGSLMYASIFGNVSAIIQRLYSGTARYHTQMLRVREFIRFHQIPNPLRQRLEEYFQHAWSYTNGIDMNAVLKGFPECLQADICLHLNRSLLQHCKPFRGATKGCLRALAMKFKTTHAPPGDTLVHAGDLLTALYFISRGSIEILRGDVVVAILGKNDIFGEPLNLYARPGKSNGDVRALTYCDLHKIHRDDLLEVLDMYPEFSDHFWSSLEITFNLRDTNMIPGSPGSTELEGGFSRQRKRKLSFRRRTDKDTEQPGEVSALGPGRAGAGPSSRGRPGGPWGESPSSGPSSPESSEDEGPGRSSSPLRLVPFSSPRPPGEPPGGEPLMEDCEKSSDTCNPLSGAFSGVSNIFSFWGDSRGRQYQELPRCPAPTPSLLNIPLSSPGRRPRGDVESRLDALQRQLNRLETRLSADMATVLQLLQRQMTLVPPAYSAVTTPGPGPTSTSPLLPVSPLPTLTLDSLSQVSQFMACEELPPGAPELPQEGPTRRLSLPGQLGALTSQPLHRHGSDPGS
hERG (KCNH2), sequence (Q12809 whole entry): as above
Epidermal growth factor receptor, sequence (P00533 whole entry): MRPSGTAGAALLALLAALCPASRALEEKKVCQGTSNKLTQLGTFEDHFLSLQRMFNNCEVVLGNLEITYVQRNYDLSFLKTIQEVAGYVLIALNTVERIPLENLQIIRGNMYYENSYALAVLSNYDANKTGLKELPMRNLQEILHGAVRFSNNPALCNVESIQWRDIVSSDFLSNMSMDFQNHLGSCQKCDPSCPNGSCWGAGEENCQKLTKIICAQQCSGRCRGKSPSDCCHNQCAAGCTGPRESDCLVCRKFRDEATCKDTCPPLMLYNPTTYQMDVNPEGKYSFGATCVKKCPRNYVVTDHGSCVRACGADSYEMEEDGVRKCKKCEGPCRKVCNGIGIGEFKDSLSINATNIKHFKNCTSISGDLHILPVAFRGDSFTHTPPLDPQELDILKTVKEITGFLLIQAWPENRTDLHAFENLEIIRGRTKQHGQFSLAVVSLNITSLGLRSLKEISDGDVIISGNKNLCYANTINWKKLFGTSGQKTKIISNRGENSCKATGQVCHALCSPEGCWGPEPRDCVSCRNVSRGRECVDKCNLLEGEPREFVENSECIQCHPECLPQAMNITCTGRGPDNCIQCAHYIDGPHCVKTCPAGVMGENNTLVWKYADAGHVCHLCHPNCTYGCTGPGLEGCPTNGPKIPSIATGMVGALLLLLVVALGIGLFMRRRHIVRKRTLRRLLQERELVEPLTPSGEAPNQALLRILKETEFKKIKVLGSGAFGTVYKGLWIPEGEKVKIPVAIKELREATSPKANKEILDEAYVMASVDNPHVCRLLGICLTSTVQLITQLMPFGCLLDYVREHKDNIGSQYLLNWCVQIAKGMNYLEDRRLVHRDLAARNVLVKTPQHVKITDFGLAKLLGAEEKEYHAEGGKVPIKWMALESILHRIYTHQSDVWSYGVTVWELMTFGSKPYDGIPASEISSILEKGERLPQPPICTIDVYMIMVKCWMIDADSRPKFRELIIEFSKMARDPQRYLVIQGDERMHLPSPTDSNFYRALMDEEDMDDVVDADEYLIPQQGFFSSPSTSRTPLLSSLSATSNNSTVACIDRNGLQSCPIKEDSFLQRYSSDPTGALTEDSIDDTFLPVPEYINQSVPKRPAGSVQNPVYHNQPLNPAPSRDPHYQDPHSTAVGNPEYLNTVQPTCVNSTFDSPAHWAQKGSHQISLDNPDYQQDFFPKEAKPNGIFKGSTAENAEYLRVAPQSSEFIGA
T1 sequence (Q06187 whole entry, the tested form may be a part): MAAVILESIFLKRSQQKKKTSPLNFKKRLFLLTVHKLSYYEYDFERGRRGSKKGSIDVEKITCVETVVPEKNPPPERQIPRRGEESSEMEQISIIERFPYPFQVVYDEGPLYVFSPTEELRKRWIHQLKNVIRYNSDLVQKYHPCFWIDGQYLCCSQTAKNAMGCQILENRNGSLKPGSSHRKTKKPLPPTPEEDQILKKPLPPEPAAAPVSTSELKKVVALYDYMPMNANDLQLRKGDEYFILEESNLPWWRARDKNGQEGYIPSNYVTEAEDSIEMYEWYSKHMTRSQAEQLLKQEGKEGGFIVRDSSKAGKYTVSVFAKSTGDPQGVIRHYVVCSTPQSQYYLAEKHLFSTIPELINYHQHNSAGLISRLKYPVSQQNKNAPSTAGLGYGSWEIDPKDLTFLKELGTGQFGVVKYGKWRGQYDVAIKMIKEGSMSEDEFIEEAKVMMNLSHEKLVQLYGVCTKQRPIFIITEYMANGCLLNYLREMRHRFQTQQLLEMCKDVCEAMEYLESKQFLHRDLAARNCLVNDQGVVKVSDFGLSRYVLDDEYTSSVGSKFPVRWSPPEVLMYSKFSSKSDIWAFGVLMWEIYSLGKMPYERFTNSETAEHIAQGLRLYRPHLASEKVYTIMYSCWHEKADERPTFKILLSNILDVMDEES
Tyrosine-protein kinase BTK (Homo sapiens, UniProt Q06187, C481S), sequence (Q06187 2-659 C481S limits assumed): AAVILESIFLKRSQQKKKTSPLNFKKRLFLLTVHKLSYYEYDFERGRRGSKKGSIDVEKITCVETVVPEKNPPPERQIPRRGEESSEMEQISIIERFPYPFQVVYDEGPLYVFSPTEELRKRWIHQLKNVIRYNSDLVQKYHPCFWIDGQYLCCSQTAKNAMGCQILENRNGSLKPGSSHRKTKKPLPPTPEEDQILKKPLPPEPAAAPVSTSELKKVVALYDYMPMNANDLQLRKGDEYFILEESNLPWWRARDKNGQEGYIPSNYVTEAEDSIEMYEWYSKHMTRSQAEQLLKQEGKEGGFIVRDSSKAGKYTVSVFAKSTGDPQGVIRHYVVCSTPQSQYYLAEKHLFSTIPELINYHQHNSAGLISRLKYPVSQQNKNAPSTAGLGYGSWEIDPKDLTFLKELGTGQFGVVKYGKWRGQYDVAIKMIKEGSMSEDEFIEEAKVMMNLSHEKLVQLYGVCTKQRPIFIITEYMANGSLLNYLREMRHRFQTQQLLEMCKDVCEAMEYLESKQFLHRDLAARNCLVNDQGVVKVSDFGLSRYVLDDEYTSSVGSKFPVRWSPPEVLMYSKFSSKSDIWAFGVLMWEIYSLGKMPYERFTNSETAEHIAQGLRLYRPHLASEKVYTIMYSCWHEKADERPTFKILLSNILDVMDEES

On to `CN(Cc1cnc2nc(N)nc(N)c2n1)c1ccc(C(=O)N[C@@H](CCC(=O)O)C(=O)O)cc1` [METHOTREXATE], for which the outcome in the data set with Rattus norvegicus [1] was Active. Further, the Activity in the data set on Rattus norvegicus [2] is given as 60%.

In the case of `C=CC(=O)NC1CCCN(c2ncnc(N)c2-c2ccc(Oc3ccccc3)cc2)C1` (stereo not drawn), in [3], the IC50 (commonly the midpoint of a concentration-inhibition curve) was 1500 nM.

For `C=CC(=O)N1CCC(Nc2ncnc(N)c2-c2ccc(Oc3ccccc3)cc2)C1` (single isomer, unassigned), the Papp A→B (usually the apparent permeability from the apical to the basolateral side of a cell layer) at 2 h, 1 µM in data set [4] came to 25.2 ×10⁻⁶ cm/s. In addition, the solubility kinetic in data set [5] is 160 µM (≈ 64.2 µg/mL). Moreover, in data set [6], the microsomal CLint at 1 µM came to 77 µL/min/mg. Testing at 10 µM on hERG (KCNH2) gave an inhibition of 40%.

For the compound `C=CC(=O)N1CCC(CNc2ncnc(N)c2-c2ccc(Oc3cccc(F)c3)cc2)CC1`, the microsomal CLint at 1 µM in [6] came out at 199 µL/min/mg.

For the compound `C=CC(=O)N1CCCC(Nc2ncnc(N)c2-c2ccc(Oc3ccccc3)cc2)C1` (single isomer, unassigned), the half-inhibitory concentration (IC50) in data set [7] was 550 nM. Also, the microsomal CLint at 1 µM in [6] was found to be 598 µL/min/mg. Also, at hERG (KCNH2), the inhibition (in general, the drop in the measured response relative to a control, in per cent) at 10 µM worked out at 43%.

As for `C=CC(=O)Nc1cccc(Oc2ccnc(N)c2-c2ccc(Oc3ccccc3)cc2)c1`, the Ratio IC50 in the data set listed under Homo sapiens was in the range of 25 to 30. Moreover, the IC50 in data set [7] is 140 nM; in data set [3], 5 nM. Also, the inhibition at 10 µM against hERG (KCNH2) worked out at 81%.

For the compound `C=CC(=O)Nc1cccc(Oc2ncncc2-c2ccc(Oc3ccccc3)cc2)c1`, the inhibition at 10 µM against hERG (KCNH2) was found to be 46%.

Consider `C=CC(=O)N[C@@H]1CCC[C@H](Nc2ncnc(N)c2-c2ccc(Oc3ccccc3)cc2)C1` (relative stereo), for which, in data set [4], the Papp A→B at 2 h, 1 µM stood at 11.9 ×10⁻⁶ cm/s. Besides, the solubility kinetic in data set [5] worked out at 134 µM (≈ 57.6 µg/mL). Besides, the microsomal CLint at 1 µM in data set [6] was determined as 27 µL/min/mg. Further, the Ki (commonly a dissociation constant, usually derived from enzyme kinetics or from competition with a known ligand) in data set [8] was found to be 1800 nM.

Take `C=CC(=O)N[C@H]1CC[C@@H](Nc2ncnc(N)c2-c2ccc(Oc3ccccc3)cc2)CC1`: in data set [4], the Papp A→B at 2 h, 1 µM was found to be 10 ×10⁻⁶ cm/s. Also, the solubility kinetic in data set [5] came to 154 µM (≈ 66.1 µg/mL). For the same compound, the microsomal CLint at 1 µM in data set [6] stood at 41 µL/min/mg.

Take `C=CC(=O)N1CC2(CC(Nc3ncnc(N)c3-c3ccc(Oc4ccccc4)cc3)C2)C1`: the Papp A→B at 2 h, 1 µM in data set [4] turned out to be 9.3 ×10⁻⁶ cm/s. The solubility kinetic in data set [5] worked out at 153 µM (≈ 65.4 µg/mL). Further, the microsomal CLint at 1 µM in data set [6] came to 777 µL/min/mg. Besides, the Ki in [8] amounted to 780 nM.

Regarding `C=CC(=O)N1CCC(CNc2ncnc(N)c2-c2ccc(Oc3ccncc3)cc2)CC1`, in data set [6], the microsomal CLint at 1 µM came out at 688 µL/min/mg. The IC50 in [3] amounted to 730 nM.

In the case of `Nc1ncnc(NCC2CCN(C(=O)C3=CCC3)CC2)c1-c1ccc(Oc2ccccc2)cc1`, the IC50 in data set [9] and in data set [3] was 290 nM in each case.

`C=CC(=O)N1CCC(CNc2ncnc(N)c2-c2ccc(C(=O)Nc3ccccc3)cc2)CC1`: the IC50 in data set [3] was determined as 1200 nM.

For the compound `Nc1ncnc(NCC2CCN(C(=O)CCl)CC2)c1-c1ccc(Oc2ccccc2)cc1`, the remaining at 4 h in data set [10] was 49%.

Regarding `C=CC(=O)N[C@@H]1CC[C@H](Nc2ncnc(N)c2-c2ccc(Oc3ccccc3)cc2)C1` (relative stereo), the Papp A→B at 2 h, 1 µM in [4] came out at 23.6 ×10⁻⁶ cm/s. Besides, the solubility kinetic in data set [5] is 158 µM (≈ 65.6 µg/mL). Moreover, in [6], the microsomal CLint at 1 µM came out at 202 µL/min/mg.

For the compound `C=CC(=O)N1CCC(Nc2ncnc(N)c2-c2ccc(Oc3ccccc3)cc2)CC1`, the half-maximal inhibitory concentration (IC50) in data set [3] turned out to be 1510 nM.

Consider `C=CC(=O)Nc1cccc(Nc2ncnc(N)c2-c2ccc(Oc3ccccc3)cc2)c1`, for which the Papp A→B at 2 h, 1 µM in data set [4] was 4.2 ×10⁻⁶ cm/s. For the same compound, the IC50 came to 19 nM in data set [9], 4 nM in [7] and 4 nM in data set [3]. In addition, the solubility kinetic in data set [5] came out at 16 µM (≈ 6.78 µg/mL). Besides, the efflux ratio (commonly the permeability from basolateral to apical divided by that in the opposite direction, in the common usage) in data set [11] was 1.6. In addition, the microsomal CLint at 1 µM in data set [6] was determined as 43 µL/min/mg. This compound also had a Ki in [8] of 530 nM.

Consider `C#CC(=O)N1CCC(CNc2ncnc(N)c2-c2ccc(Oc3ccccc3)cc2)CC1`, for which the remaining at 4 h in data set [10] is 34%. Further, the IC50 in data set [3] stood at 0.2 nM.

Turning to `C=CC(=O)NC12CCC(Nc3ncnc(N)c3-c3ccc(Oc4ccccc4)cc3)(C1)C2`, in [4], the apparent permeability from apical to basolateral (Papp A→B) at 2 h, 1 µM worked out at 21.7 ×10⁻⁶ cm/s. Besides, the IC50 came to 70 nM in [9] and 9.9 nM in [3]. Further, in data set [5], the solubility kinetic was determined as 110 µM (≈ 47 µg/mL). Further, the efflux ratio in data set [11] was 1.4. The microsomal CLint at 1 µM in data set [6] was found to be 36 µL/min/mg. In data set [8], the Ki came to 1300 nM.

With `C=CC(=O)N1CCC(CNc2ncnc(N)c2-c2ccc(Oc3ccc(C)cc3)cc2)CC1`, in data set [6], the microsomal CLint at 1 µM was 145 µL/min/mg. In addition, the IC50 in data set [3] was 18 nM.

In the case of `C=CC(=O)N1CCC(CNc2ncnc(N)c2-c2ccc(Oc3ccccc3)cc2C(F)(F)F)CC1`, the IC50 in [3] is more than 100000 nM.

Take `C=CS(=O)(=O)N1CCC(CNc2ncnc(N)c2-c2ccc(Oc3ccccc3)cc2)CC1`: in [10], the remaining at 4 h was determined as 16%.

Turning to `C=CC(=O)Nc1cccc(-c2c(N)ncnc2Nc2ccc(Oc3ccccc3)cc2)c1`, the IC50 in data set [7] is 1 nM; in [3], 8 nM.

On to `CC(=O)N1CCC(CNc2ncnc(N)c2-c2ccc(Oc3ccccc3)cc2)CC1`, for which, in data set [12], the IC50 was in the range of 8600 to 8700 nM.

For the compound `C=CC(=O)N1CCC(O)(CNc2ncnc(N)c2-c2ccc(Oc3ccccc3)cc2)CC1`, in data set [4], the Papp A→B at 2 h, 1 µM is 9 ×10⁻⁶ cm/s. The values for the inhibition in vivo at 1 mg/kg in the data set on Mus musculus [13], in the data set with Mus musculus [14] and in the data set on Mus musculus [15] were 42%, 15% and 37%, respectively. In addition, the solubility kinetic in [5] turned out to be 169 µM (≈ 75.3 µg/mL). Besides, in [6], the microsomal CLint at 1 µM was 68 µL/min/mg. Besides, the Cmax (as a rule, the highest concentration seen after dosing) in data set [16] came to 257 nM. The compound further had an inhibition at 10 µM on hERG (KCNH2) of 45%.

In the case of `C=CC(=O)Nc1cccc(Oc2ncnc(N)c2-c2ccc(Oc3ccccc3)cc2)c1`, the Papp A→B at 2 h, 1 µM in [4] was 1.6 ×10⁻⁶ cm/s. Besides, the values for the IC50 in [9], in [7] and in data set [3] were 9.9 nM, 78 nM and 2.9 to 3 nM, respectively. The Ratio IC50 in the data set listed under Homo sapiens lay in the range of 25 to 30. For the same compound, in data set [5], the solubility kinetic was less than 2.4 µM. The efflux ratio in data set [11] came out at 4.3. Further, the microsomal CLint at 1 µM in data set [6] is 277 µL/min/mg. Besides, on hERG (KCNH2), the inhibition at 10 µM was determined as 3%.

For `C=CC(=O)N1CCC(CNc2ncnc(N)c2-c2ccc(Oc3ccc(F)cc3)cc2)CC1`, the microsomal CLint at 1 µM in [6] turned out to be 143 µL/min/mg. Further, in [3], the IC50 was 150 nM.

Consider `C=CC(=O)N1CCC(CNc2ncnc(N)c2-c2cc(F)c(Oc3ccccc3)cc2F)CC1`, for which the microsomal CLint at 1 µM in data set [6] amounted to 143 µL/min/mg. The IC50 in data set [3] came to 160 nM.

`C=CC(=O)Nc1cccc(Oc2ccncc2-c2ccc(Oc3ccccc3)cc2)c1`: the IC50 in [3] is 44 nM.

These data come from ChEMBL document CHEMBL4373703 (J Med Chem, 2019).
